Hck Nef HTS = inhibitors of Nef-activated human Hck kinase, primary screen, biochemical, Z-Lyte FRET, 384-well, Hck-YEEI; Tyrosine-protein kinase HCK (Homo sapiens), P08631; Recombinant Hck-YEEI plus Nef, Z-Lyte FRET kinase assay; inhibition, % at 20 µM; 220,000 tested, 0.68% active;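 active = Hck-Nef kinase inhibition above about 50%, limit read from the data; inactive = inhibition below that limit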;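 note: 0% = DMSO with Hck plus Nef and 100% = Hck alone without Nef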
Target sequence (P08631 whole entry, looked up): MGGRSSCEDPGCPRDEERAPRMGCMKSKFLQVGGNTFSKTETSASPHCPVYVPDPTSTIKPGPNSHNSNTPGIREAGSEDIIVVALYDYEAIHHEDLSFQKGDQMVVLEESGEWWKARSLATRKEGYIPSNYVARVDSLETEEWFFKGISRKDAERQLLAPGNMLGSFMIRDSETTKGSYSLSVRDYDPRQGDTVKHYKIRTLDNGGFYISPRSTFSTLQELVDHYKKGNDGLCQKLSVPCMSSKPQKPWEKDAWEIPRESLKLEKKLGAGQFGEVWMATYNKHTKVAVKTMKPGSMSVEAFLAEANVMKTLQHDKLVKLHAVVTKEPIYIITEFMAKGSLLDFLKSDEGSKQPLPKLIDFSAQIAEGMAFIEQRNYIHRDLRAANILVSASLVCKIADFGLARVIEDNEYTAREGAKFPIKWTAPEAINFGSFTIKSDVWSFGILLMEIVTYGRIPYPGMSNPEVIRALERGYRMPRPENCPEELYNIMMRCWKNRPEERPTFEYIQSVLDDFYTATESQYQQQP
WT yeast gro inh = growth inhibition of WT strain, primary screen, mitochondrial fusion inhibitor project, WT and mutant strains, chemical genetic. mitochondrial fusion phenotypic screen. inhibition, % at 10 µM. 190,000 tested, 2.1% active. AID 1362, 2008; in the data active = inhibition above about 58%; tested in S. cerevisiae
Calb biofilm kill = clotrimazole potentiators killing C. albicans biofilm, primary screen, 4-compound mixtures. C. albicans biofilm persisters + clotrimazole, fluorescence viability; primary screen in compound mixtures of four per well. inhibition, % at 7.6 µM. 120,000 tested, 0.02% active;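 active = inhibition above 30.3% in the primary screen of four-compound pools, then above 30% when the compound was retested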;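 note: compounds exposed to preformed 24 h biofilms for 48 h; 0% = untreated biofilm control and 100% = clotrimazole plus chlorhexidine kill blank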
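Probe or stimulus – Clotrimazole 50 µg/mL co-treatment · System – C. albicans biofilms · Schedule – 24 h biofilm formation, then 48 h compound exposure, 37 °C · Evaluation – percent inhibition of biofilm viability · Technique – 2-h Alamar Blue fluorescence, 535/590 nm excitation/emission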
Arbovirus anti = antivirals against arbovirus infection, primary screen, cell-based, full library, 10K replicate subset | arbovirus infection cell-based antiviral screen | inhibition, % at 10 µM | 200,000 tested, 0.37% active | AID 1251, 2008; in the data active = inhibition above about 30%
RAM network inh = inhibitors of the yeast RAM network, primary screen, dse1pr::URA3 reporter, 5-FOA selection; inhibition, % at 50 µM; 190,000 tested, 1.8% active; S. cerevisiae dse1pr::URA3 reporter, 5-FOA growth OD615, 2 d; analog-sensitive cbk1-as2 kinase mutant strain; AID 868, 2007;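 active = inhibition above a set limit, 3 SD over mean compound inhibition, cut at about 8.4% in these data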;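 note: 0% = DMSO-only wells with no growth and 100% = 10 µM 1-NA-PP1 full growth; inhibition rescues growth on 5-FOA so higher OD means more RAM inhibition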
p47phox inh = p47phox/p22phox peptide binding inhibitors, primary screen, biochemical, uHTS, NADPH oxidase regulatory subunit | Neutrophil cytosol factor 1 (Homo sapiens), P14598 | inhibition, % at 24.7 µM | fluorescence polarization, 2 h | AID 1274, 2008 | 220,000 tested, 0.53% active;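 active = inhibition above about 30%, limit read from the data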;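 note: 0% = p47phox with labelled peptide and 100% = labelled peptide alone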
* hit, by the source's call; x = no result shown. Rows were chosen to be rich in hits. Some 4.6% of all compounds tested hit in one or more screens of this group.

SMILES	Hck Nef HTS	WT yeast gro inh	Calb biofilm kill	Arbovirus anti	RAM network inh	p47phox inh
Cc1cc(=O)oc2c(CN3CCCCC3)c(O)c(Cl)cc12	125*	-8	x	-4	0	-4
Clc1ccccc1C1=Nn2c(nnc2-c2ccncc2)SC1	0	20	x	59*	2	-10
CCOC(=O)C(C)(C)N(Cc1ccc(C)cc1)S(=O)(=O)c1ccc(Cl)c([N+](=O)[O-])c1	2	38	-6	0	9.8*	3
COc1cccc(N/C(SCc2cccc([N+](=O)[O-])c2)=C(/C#N)C(N)=O)c1	29	8	7	-20	8.5*	1
S=C(Nc1ccc(Cl)cc1)NC1CCCCC1	11	x	19	x	x	-16
COC(=O)c1sc(NC(=O)c2ccc([N+](=O)[O-])o2)c(C#N)c1C	21	x	12	x	x	-5
CC(=O)NCCn1c(SCc2ccc(C)cc2)nc2ccccc2c1=O	0	65*	x	-5	2	-22
CC(/C=C1\N=C(SCc2ccccc2)SC1=O)=C\c1ccccc1	3	-9	11	-8	9.9*	-27
O=S(=O)(c1ccc(Br)s1)N1CCC(Cc2ccccc2)CC1	-20	-4	x	4	1	-26
Cc1cc(S(=O)(=O)N(Cc2ccccn2)Cc2ccco2)ccc1-n1cnnn1	1	-12	x	2	0	1
CC1CN(c2oc(Cc3cccc4ccccc34)nc2C#N)CC(C)O1 (stereo not given)	1	61*	x	0	9.9*	-4
CCCc1cc(C(=O)Cc2ccc(F)cc2)c(O)cc1O	-12	82*	x	-45	-2	-12
COc1cc(NC(=O)c2cccc(Cl)c2)ccc1NC(=O)c1cccs1	21	10	19	14	9.3*	-5
Cc1cc(CNC(=O)COc2ccc(F)cc2Cl)cc(C)c1O	-1	-1	13	0	10*	-14
O=C(COC(=O)C1CCN(S(=O)(=O)c2ccc3c(c2)OCCO3)CC1)Nc1cc(C(F)(F)F)ccc1Cl	2	3	11	-1	0	-10
CNc1nc(-c2ccccc2)[n+](-c2ccc(C)cc2)s1	-3	2	12	21	0	94*
COc1cccc(C(=O)Oc2cc(N)n(S(=O)(=O)c3ccc(C)cc3)n2)c1OC	4	-7	x	3	9.1*	6
CCOC(=O)c1c(NC(=O)CSc2ncnc3ccccc23)sc(C)c1C	2	-17	12	-2	8.9*	17
C=CCn1c(SCC(=O)Nc2ccc(C(=O)OC(C)C)cc2)nnc1-c1cccs1	-14	15	x	-6	8.7*	-2
COc1c(/C=N/Nc2ccc([N+](=O)[O-])cc2[N+](=O)[O-])c(C)nn1-c1ccccc1	1	33	x	-4	3	7
N#CC1=C(N)N2C(=C(C#N)C13CCCC3)Nc1ccccc12	12	4	30	3	1	-11
CC(C)S(=O)(=O)CC(=O)c1ccc(Cl)cc1	-5	-1	18	7	1	0
O=C(Nc1cccc(-c2cn3ccccc3n2)c1)c1cc2ccccc2oc1=O	3	15	x	-10	2	43*
CCS(=O)(=O)c1ccc2oc(SCC(=O)NCCc3ccccc3)nc2c1	-15	3	1	-1	0	-2
COCCNC(=O)CSc1nc(N)c(NC(=O)c2ccccc2F)c(=O)[nH]1	1	1	21	10	0	-4
SMILES	Hck Nef HTS	WT yeast gro inh	Calb biofilm kill	Arbovirus anti	RAM network inh	p47phox inh
O=C(CSCc1cnn(-c2ccccc2)c1-n1cccc1)N1CCN(Cc2ccccc2)CC1	7	63*	x	-5	1	-13
CC(C)CCNC(=O)c1ccc2c(c1)ncn2C1CCCCC1	5	2	x	-4	1	0
CC1=CC(C)(C)N(S(=O)(=O)c2ccc(C)cc2)c2ccc(C)cc21	7	63*	x	-1	7	-9
O=C(COc1ccc([N+](=O)[O-])cc1Cl)NCCc1ccccc1	4	9	13	-4	0	-7
Cc1cc(C(=O)COC(=O)c2ccccc2Br)c(C)n1CC1CCCO1 (stereo not given)	25	x	21	x	x	-20
COC(=O)c1sc(-c2ccc(C(C)(C)C)cc2)cc1NC(=O)CCC(=O)O	18	x	3	x	x	33*
Cc1ccc(NC(=O)CSc2cccc[n+]2[O-])c([N+](=O)[O-])c1	8	-15	7	8	2	-6
COc1ccc(OCc2nnc(SC(C)C(=O)Nc3nccs3)n2-c2ccccc2)cc1 (stereo not given)	2	12	x	-1	2	36*
Cc1ccc(NC(=O)CN2C(=O)N/C(=C/c3ccc(C)o3)C2=O)cc1	0	22	x	5	1	-39
C#CCn1cc(C=C2C(=O)c3ccccc3C2=O)c2ccccc21	16	14	-14	-16	-1	81*
O=C(Nc1cccc(-c2nc3ncccc3o2)c1)c1sc2ccccc2c1Cl	-2	4	x	5	2	67*
CC1=CN2C(=N)/C(=C/c3ccc([N+](=O)[O-])o3)C(=O)N=C2S1	5	86*	16	-1	4	-88
CCc1ccc(C(C)NC(=O)/C(C#N)=C\c2cn[nH]c2-c2ccccc2)cc1 (stereo not given)	11	59*	x	-30	6	-14
Clc1ccc(CSc2nnc(-c3ccccn3)n2Cc2ccco2)c(Cl)c1	2	60*	x	5	1	-21
Fc1cccc(NC(=S)NCCc2ccccc2)c1	1	33	13	7	1	4
CCc1c(O)c(/C(C)=N\O)c(=O)n(-c2ccccc2)c1-c1ccccc1	0	-20	9	8	5	1
Cc1ccc(-n2nc(C)c(C(=O)O)n2)c(C)c1	0	20	19	1	1	2
COc1ccc(C(=O)Oc2ccc(C(=S)N3CCOCC3)cc2)cc1	15	4	-9	0	-1	0
COc1ccccc1NC(=O)c1ccc2nc(-c3ccccc3)c(-c3ccccc3)nc2c1	1	-10	x	-1	1	13
CCOC(=O)c1sc(NC(=O)CSc2nnc(Cc3ccccc3)o2)c(C(=O)OCC)c1C	0	27	x	-2	8.9*	-18
Cc1nc(N)sc1-c1csc(NCc2ccccc2)n1	0	-2	x	-12	1	-28
COc1ccc(C(=O)O)cc1S(=O)(=O)N(CCc1ccccc1)Cc1ccccc1	-21	x	16	x	x	-13
c1ccc2c(c1)ncc1cccn12	2	13	x	1	1	-23

High-throughput results from PubChem BioAssay.
